Data: ChEMBL document CHEMBL5260830, “Breakthroughs in neuroactive steroid drug discovery” (Bioorg Med Chem Lett, 2018)
In brackets after ≈: the same amount, converted by molar mass.

Columns and labels:
Mus musculus [1] = assay: Anticonvulsant activity in PTZ induced mouse assessed as reduction in tonic seizure at 3 mg/kg,po (reference value: 80%); format: functional; parameters: scale not given: the % may be the effect or the level left
Summary of the method: (§1)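 Mice were given oral doses of 3, 10 or 30 mg/kg, with a vehicle group. Pentylenetetrazole was used to induce seizures. Percentages of animals with clonic seizure, tonic seizure and death were recorded. Plasma (ng/mL) and brain (ng/g) concentrations were measured in samples collected 30 min after administration.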

[2] = Plasma concentration in mouse at 10 mg/kg, po measured after 30 mins; format: ADME, organism-based; summary of the method: as §1
Mus musculus [3] = assay: Anticonvulsant activity in PTZ induced mouse assessed as reduction in clonic seizure at 10 mg/kg,po (reference value: 100%); format: functional; parameters: scale not given: the % may be the effect or the level left; summary of the method: as §1
Mus musculus [4] = assay: Anticonvulsant activity in PTZ induced mouse assessed as animal death at 3 mg/kg,po (reference value: 80%); format: functional; summary of the method: as §1
Mus musculus [5] = assay: Anticonvulsant activity in PTZ induced mouse assessed as reduction in clonic seizure at 3 mg/kg,po (reference value: 100%); format: functional; parameters: scale not given: the % may be the effect or the level left; summary of the method: as §1
[6] = Brain concentration in mouse at 30 mg/kg po measured after 30 mins; format: ADME, organism-based; details: read-out: Ct; summary of the method: as §1
[7] = Brain concentration in mouse at 10 mg/kg po measured after 30 mins; format: ADME, organism-based; details: read-out: Ct; summary of the method: as §1
[8] = Plasma concentration in mouse at 3 mg/kg, po measured after 30 mins; format: ADME, organism-based; summary of the method: as §1
[9] = Brain concentration in mouse at 3 mg/kg po measured after 30 mins; format: ADME, organism-based; details: read-out: Ct; summary of the method: as §1
[10] = Plasma concentration in mouse at 30 mg/kg, po measured after 30 mins; format: ADME, organism-based; summary of the method: as §1
Rattus norvegicus = assay: Neuroprotective activity against transient middle cerebral artery occlusion induced cerebral infraction Sprague-Dawley rat model assessed as decrease in cerebral infraction volume at 12 mg/kg, ip and measured after 7 days by TTC staining based assay; format: functional; parameters: scale not given: the % may be the effect or the level left; details: time 7 day
[11] = Inhibition of NMDA current in Sprague-Dawley rat Cortical neuron; format: functional, cell-based; details: cortical neurone
[12] = Inhibition of NMDA induced calcium increase in Sprague-Dawley rat Cortical neuron; format: functional, cell-based, Cortical neurone
[13] = biological target: GABA-A receptor; anion channel (Homo sapiens) (UniProt P14867+P47870+P18507+P28472+P48169+Q99928+Q9UN88+P34903+O00591+O14764+Q8N1C3+P18505+P78334+P47869+P31644+Q16445); assay: Potentiation of NAS mediated GABA (unknown origin) tonic effect assessed as fold potentiation; format: protein-complex assay; details: filed as activator
[14] = biological target: T1, Gamma-aminobutyric acid receptor subunit alpha-2/beta-1/gamma-2 (Homo sapiens, UniProt P18505+P18507+P47869); assay: Positive allosteric modulation of human GABAA alpha2beta1gamma2 receptor expressed in Xenopus laevis oocytes by two-microelectrode voltage-clamp assay; format: cell-based, Oocyte
T1 sequence (P18507 whole entry): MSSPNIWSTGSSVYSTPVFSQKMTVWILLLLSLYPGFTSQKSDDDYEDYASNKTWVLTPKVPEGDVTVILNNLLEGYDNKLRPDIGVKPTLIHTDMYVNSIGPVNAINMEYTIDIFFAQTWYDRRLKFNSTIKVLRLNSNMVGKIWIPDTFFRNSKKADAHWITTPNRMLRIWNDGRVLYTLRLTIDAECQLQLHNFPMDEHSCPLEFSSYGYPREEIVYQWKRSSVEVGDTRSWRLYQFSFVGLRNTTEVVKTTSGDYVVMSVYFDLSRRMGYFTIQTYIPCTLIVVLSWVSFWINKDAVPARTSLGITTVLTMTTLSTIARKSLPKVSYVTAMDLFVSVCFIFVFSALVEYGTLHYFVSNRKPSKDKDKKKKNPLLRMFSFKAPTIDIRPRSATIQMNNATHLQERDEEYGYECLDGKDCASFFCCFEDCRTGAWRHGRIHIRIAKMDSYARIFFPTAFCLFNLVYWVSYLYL
T1 sequence (P18505 whole entry): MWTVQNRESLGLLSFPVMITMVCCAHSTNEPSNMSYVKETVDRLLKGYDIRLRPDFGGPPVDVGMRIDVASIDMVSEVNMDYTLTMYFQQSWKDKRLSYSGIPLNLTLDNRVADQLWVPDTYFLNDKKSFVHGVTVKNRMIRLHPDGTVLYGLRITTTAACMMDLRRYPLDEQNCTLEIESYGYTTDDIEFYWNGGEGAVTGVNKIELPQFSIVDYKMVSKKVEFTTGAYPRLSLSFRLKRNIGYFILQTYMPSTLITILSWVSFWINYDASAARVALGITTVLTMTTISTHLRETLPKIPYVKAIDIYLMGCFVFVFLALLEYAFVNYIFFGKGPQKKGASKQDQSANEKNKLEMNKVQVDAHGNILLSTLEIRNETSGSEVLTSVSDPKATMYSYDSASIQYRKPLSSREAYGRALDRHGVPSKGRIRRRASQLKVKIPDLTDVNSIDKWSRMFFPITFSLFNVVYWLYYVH
T1 sequence (P47869 whole entry): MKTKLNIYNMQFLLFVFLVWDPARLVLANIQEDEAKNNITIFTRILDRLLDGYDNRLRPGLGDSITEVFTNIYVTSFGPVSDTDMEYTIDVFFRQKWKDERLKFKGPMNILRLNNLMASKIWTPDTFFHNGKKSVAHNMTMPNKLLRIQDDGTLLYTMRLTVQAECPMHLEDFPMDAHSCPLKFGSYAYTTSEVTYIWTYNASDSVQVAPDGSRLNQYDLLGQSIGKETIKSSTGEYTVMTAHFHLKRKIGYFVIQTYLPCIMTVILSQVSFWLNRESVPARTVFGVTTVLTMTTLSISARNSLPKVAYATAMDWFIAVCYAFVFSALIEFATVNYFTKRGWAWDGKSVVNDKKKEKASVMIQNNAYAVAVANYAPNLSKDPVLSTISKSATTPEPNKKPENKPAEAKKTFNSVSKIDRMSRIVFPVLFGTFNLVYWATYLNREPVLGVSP
Summary of the method: (§2)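 PAM activity measured as EC50 in Xenopus oocytes expressing α1β2γ2L or α2β1γ2L GABAA receptors.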

Mus musculus [15] = species: Mus musculus; assay: Anticonvulsant activity in 6-Hz induced seizure mouse model assessed as protection against 6-Hz induced seizure; format: functional
Summary of the method: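 Tonic currents recorded from voltage-clamped ([…]) dentate gyrus granule cells of wild-type female mice. Value is fold potentiation of the mean normalized tonic response to 1 µM GABA, from four to eight cells per steroid and concentration. Anticonvulsant ED50 determined in the mouse 6-Hz psychomotor seizure model.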

[16] = biological target: T2, GABA-A receptor; alpha-1/beta-2/gamma-2 (Homo sapiens, UniProt P14867+P18507+P47870); assay: Positive allosteric modulation of human GABAA alpha1beta2gamma2 receptor expressed in Xenopus laevis oocytes by two-microelectrode voltage-clamp assay; format: cell-based, Oocyte; summary of the method: as §2
T2 sequence (P14867 whole entry): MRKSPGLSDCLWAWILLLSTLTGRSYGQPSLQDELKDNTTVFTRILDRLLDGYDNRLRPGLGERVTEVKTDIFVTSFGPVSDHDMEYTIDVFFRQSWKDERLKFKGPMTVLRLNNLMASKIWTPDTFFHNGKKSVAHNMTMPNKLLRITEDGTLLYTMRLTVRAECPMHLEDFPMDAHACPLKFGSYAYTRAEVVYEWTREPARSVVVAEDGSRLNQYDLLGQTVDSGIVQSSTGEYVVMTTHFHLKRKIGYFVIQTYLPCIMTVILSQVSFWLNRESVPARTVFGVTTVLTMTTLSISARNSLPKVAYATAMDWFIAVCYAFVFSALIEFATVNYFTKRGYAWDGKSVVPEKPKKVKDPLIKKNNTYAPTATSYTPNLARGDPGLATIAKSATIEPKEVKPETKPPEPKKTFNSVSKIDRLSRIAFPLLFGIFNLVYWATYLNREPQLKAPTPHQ
T2 sequence (P47870 whole entry): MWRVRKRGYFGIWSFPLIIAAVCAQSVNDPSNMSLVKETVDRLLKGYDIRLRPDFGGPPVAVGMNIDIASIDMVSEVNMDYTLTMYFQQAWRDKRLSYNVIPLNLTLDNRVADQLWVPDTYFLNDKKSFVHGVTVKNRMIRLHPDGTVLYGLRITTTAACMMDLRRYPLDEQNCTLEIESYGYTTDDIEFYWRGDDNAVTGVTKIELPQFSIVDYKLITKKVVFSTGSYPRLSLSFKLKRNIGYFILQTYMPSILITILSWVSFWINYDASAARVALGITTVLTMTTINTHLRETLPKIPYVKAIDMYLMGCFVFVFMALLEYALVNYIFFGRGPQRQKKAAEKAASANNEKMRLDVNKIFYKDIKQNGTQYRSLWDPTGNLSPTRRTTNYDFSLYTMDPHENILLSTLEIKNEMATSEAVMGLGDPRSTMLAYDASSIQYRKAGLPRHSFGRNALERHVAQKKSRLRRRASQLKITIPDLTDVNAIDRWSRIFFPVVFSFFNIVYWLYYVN
T2 sequence (P18507 whole entry): T1 sequence (P18507 whole entry)

[17] = Solubility of the compound in 45% HPbetaCD; format: physicochemical
[18] = Therapeutic index, ratio of AD50 for mouse to ED50 for anticonvulsant activity in PTZ induced mouse administered orally; format: toxicity; details: in vivo, route po, read-out: TI
Summary of the method: (§3)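 Mice were dosed orally. Anxiolytic activity was tested in the elevated plus maze and reported as minimum effective dose. Anticonvulsant activity was tested against pentylenetetrazole-induced seizures and reported as ED50. Therapeutic indices were given for the anxiolytic and anticonvulsant read-outs against a preliminary mouse safety measure.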

Mus musculus [19] = species: Mus musculus; assay: Anxiolytic activity in mouse assessed as increase in time spent in open arm by elevated plus maze test; format: functional; details: read-out: MED; summary of the method: as §3
Mus musculus [20] = assay: Anticonvulsant activity in PTZ induced mouse administered orally; format: functional; details: route po; summary of the method: as §3
[21] = Therapeutic index, ratio of AD50 for mouse to MED for anxiolytic activity in mouse assessed as increase in time spent in open arm by elevated plus maze test; format: toxicity; details: read-out: TI; summary of the method: as §3
[22] = Oral availability in rat 3 mg/kg, po; format: ADME, organism-based; details: in vivo
Summary of the method: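 Rat oral bioavailability from dosing at 3 mg/kg p.o. and 1 mg/kg i.v.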

SMILES: C[C@@]1(O)CC[C@H]2[C@H](CC[C@@H]3[C@@H]2CC[C@]2(C)[C@@H](C(=O)Cn4nccn4)CC[C@@H]32)C1
- Activity (Mus musculus [1]): 40%
- concentration at 0.5 h [2]: 703 ng/mL
- Activity (Mus musculus [3]): 20%
- Activity (Mus musculus [4]): 30%
- Activity (Mus musculus [5]): 90%
- concentration at 0.5 h [6]: 1960 ng/g
- concentration at 0.5 h [7]: 773 ng/g
- concentration at 0.5 h [8]: 87 ng/mL
- concentration at 0.5 h [9]: 87 ng/g
- concentration at 0.5 h [10]: 1690 ng/mL

SMILES: C=C(C)CC[C@@H](C)[C@H]1CC[C@H]2[C@@H]3C[C@@H](O)[C@@]4(O)C[C@H](O)CC[C@]4(CO)[C@H]3CC[C@]12C
- Activity (Rattus norvegicus): 30%
- IC50 [11]: 10.3 µM
- IC50 ([12]; Rattus norvegicus, Sprague-Dawley, Cortical neurone): 7.8 µM
- IC50 ([12]; cortical neurone): 10.3 µM

SMILES: CC(=O)[C@H]1CC[C@H]2[C@@H]3CC[C@H]4C[C@](C)(O)CC[C@]4(C)[C@H]3CC[C@]12C [GANAXOLONE]
- fold change (FC) [13]: 3.47
- EC50 [14]: 0.1 µM
- ED50 (Mus musculus [15]): 1.5 mg/kg
- EC50 [16]: 0.2 µM
- solubility [17]: 20 mM (≈ 6.65 mg/mL)
- selectivity ratio [18]: 3
- minimal effective dose (Mus musculus [19]): 20 mg/kg
- ED50 (Mus musculus [20]): 23 mg/kg
- selectivity ratio [21]: 3.3

SMILES: C[C@@]1(O)CC[C@@]2(C)[C@@H](CC[C@@H]3[C@@H]2CC[C@]2(C)[C@@H](c4cc(CO)on4)CC[C@@H]32)C1
- bioavailability [22]: 77%
- EC50 [14]: 0.2 µM
- EC50 [16]: 1.2 µM
- solubility [17]: 52 mM (≈ 20.2 mg/mL)
- selectivity ratio [18]: 6
- minimal effective dose (Mus musculus [19]): ≤ 0.3 mg/kg
- ED50 (Mus musculus [20]): 6 mg/kg
- selectivity ratio [21]: ≥ 127
